Consider eleven compounds from ChEMBL document CHEMBL1156226, “Synthesis and structure-activity relationship studies of peptidomimetic PKB/Akt inhibitors: the significance of backbone interactions” (Bioorg Med Chem, 2010).

Molecules are shown by their SMILES. pIC50: −log10 of the molar value. Peptide text beside a SMILES is read from it.

For assay [1], the target named is T1, RAC-alpha serine/threonine-protein kinase (Homo sapiens, UniProt P31749). Briefly: Inhibition of PKB at 20 uM by radioactive kinase assay relative to control. In a few lines: (§1)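 PKB/Akt enzyme HisAPHPKBEEEFlag, partly purified in one step on Ni-NTA agarose. The radioactive kinase reaction contains 50 mM Hepes pH 7.4, 0.1 mM EGTA, 0.1% 2-mercaptoethanol, 10 mM magnesium acetate, 3 uM RPRTSSF peptide substrate, 10 uM [γ32P]ATP and 0.005 units enzyme. Inhibition is given as percent reduction of activity against a no-inhibitor control. IC50 values, with 95% confidence ranges, come from curve fitting.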
T1 sequence (P31749 whole entry): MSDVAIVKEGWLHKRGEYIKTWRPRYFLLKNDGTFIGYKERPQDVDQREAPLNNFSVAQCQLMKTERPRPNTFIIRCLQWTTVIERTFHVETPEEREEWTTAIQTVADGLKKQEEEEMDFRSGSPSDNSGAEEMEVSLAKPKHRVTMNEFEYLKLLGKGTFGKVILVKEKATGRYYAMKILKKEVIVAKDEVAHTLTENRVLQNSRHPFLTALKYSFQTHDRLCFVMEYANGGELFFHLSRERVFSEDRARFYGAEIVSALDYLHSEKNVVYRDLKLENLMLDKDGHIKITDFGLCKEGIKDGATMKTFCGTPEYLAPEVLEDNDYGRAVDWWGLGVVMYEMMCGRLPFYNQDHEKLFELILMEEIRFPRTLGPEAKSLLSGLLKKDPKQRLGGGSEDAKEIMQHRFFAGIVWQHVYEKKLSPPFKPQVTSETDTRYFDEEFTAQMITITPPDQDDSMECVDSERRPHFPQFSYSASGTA

Assay [2] has as its target T1, RAC-alpha serine/threonine-protein kinase. The experiment in a line: Inhibition of PKB at 5 uM by radioactive kinase assay relative to control. In short, it runs like this: as §1
The target is the same in assay [3]. The experiment in a line: Inhibition of PKB by radioactive kinase assay. In short, it runs like this:
as §1

The target is the same in assay [4]. Briefly: Inhibition of PKB at 100 uM by radioactive kinase assay relative to control. In short, it runs like this:
as §1

Consider `CCC[C@H](NC(=O)[C@H](CCCNC(=N)N)NC(=O)[C@@H]1CCCN1C(=O)[C@H](CCCNC(=N)N)NC(=O)[C@H](N)CCCCN)C(=O)N[C@@H](Cc1ccc(O)cc1)C(=O)N[C@@H](CN)C(=O)N[C@@H](CCC(C)C)C(=O)O`, for which the inhibition in assay [1] was determined as 48%.

As for `CCC[C@H](NC(=O)[C@H](CCCNC(=N)N)NC(=O)[C@@H]1CCCN1C(=O)[C@H](CCCNC(=N)N)NC(=O)[C@H](N)CCCCN)C(=O)N[C@@H](Cc1ccc(O)cc1)C(=O)N[C@@H](CN)C(=O)N[C@@H](CCC(C)C)C(N)=O`, the inhibition in assay [1] was determined as 3%.

For the compound `CCC[C@H](NC(=O)[C@H](CCCNC(=N)N)NC(=O)[C@@H]1CCCN1C(=O)[C@H](CCCNC(=N)N)NC(=O)[C@H](N)CCCNC(=N)N)C(=O)N[C@@H](Cc1ccc(O)cc1)C(=O)N[C@@H](CN)C(=O)N[C@@H](CCC(C)C)C(=O)O`, the inhibition in assay [1] stood at 69%.

With `CCC[C@H](NC(=O)[C@H](CCCNC(=N)N)NC(=O)[C@@H]1CCCN1C(=O)[C@H](CCCNC(=N)N)NC(=O)[C@H](CCCNC(=N)N)NC(C)=O)C(=O)N[C@@H](Cc1ccc(O)cc1)C(=O)N[C@@H](CN)C(=O)N[C@@H](CCC(C)C)C(N)=O` (HELM PEPTIDE1{[ac].R.R.P.R.[Nva].Y.[NC[C@H](N[*:1])C(=O)[*:2]].[CC(C)CC[C@H](N[*:1])C(=O)[*:2]].[am]}$$$$V2.0), the inhibition was determined as 94% in assay [1] and 83% in assay [2].

As to `CCC[C@H](NC(=O)[C@H](CCCN=C(N)N)NC(=O)[C@@H]1CCCN1C(=O)[C@H](CCCN=C(N)N)NC(=O)[C@@H](N)CCCN=C(N)N)C(=O)N[C@@H](Cc1ccc(O)cc1)C(=O)N[C@@H](CN)C(=O)N[C@@H](CCC(C)C)C(N)=O`, the negative logarithm of the IC50 (pIC50) in assay [3] is 6.08.

Turning to `CCC[C@H](NC(=O)[C@H](CCCNC(=N)N)NC(=O)[C@@H]1CCCN1C(=O)[C@H](CCCNC(=N)N)NC(=O)[C@H](N)CCCNC(=N)N)C(=O)N[C@@H](Cc1ccc(O)cc1)C(=O)N[C@@H](CN)C(=O)N[C@@H](CCC(C)C)C(N)=O`, the inhibition in assay [1] turned out to be 40%.

Turning to `CCC[C@H](NC(=O)[C@H](CCCNC(=N)N)NC(=O)[C@@H]1CCCN1C(=O)[C@H](CCCNC(=N)N)NC(=O)[C@H](CCCCN)NC(C)=O)C(=O)N[C@@H](Cc1ccc(O)cc1)C(=O)N[C@@H](CN)C(=O)N[C@@H](CCC(C)C)C(N)=O` (HELM PEPTIDE1{[ac].K.R.P.R.[Nva].Y.[NC[C@H](N[*:1])C(=O)[*:2]].[CC(C)CC[C@H](N[*:1])C(=O)[*:2]].[am]}$$$$V2.0), the inhibition was 85% in assay [1] and 61% in assay [2].

Consider `CCC[C@H](NC(=O)[C@H](CCCNC(=N)N)NC(=O)[C@@H]1CCCN1C(=O)[C@@H](N)CCCNC(=N)N)C(=O)N[C@@H](Cc1ccc(O)cc1)C(=O)N[C@@H](CN)C(=O)N[C@@H](CCC(C)C)C(=O)O` (HELM PEPTIDE1{R.P.R.[Nva].Y.[NC[C@H](N[*:1])C(=O)[*:2]].[CC(C)CC[C@H](N[*:1])C(=O)O]}$$$$V2.0), for which the inhibition in assay [4] was determined as 95%; in assay [2] it was 51%.

For the compound `CCC[C@H](NC(=O)[C@H](CCCNC(=N)N)NC(=O)[C@@H]1CCCN1C(=O)[C@H](CCCNC(=N)N)NC(=O)[C@H](CCCCN)NC(C)=O)C(=O)N[C@@H](Cc1ccc(O)cc1)C(=O)N[C@@H](CN)C(=O)N[C@@H](CCC(C)C)C(=O)O` (HELM PEPTIDE1{[ac].K.R.P.R.[Nva].Y.[NC[C@H](N[*:1])C(=O)[*:2]].[CC(C)CC[C@H](N[*:1])C(=O)O]}$$$$V2.0), the inhibition in assay [1] came out at 46%.

On to `CCC[C@H](NC(=O)[C@H](CCCNC(=N)N)NC(=O)[C@@H]1CCCN1C(=O)[C@H](CCCNC(=N)N)NC(=O)[C@@H](N)CCCCN)C(=O)N[C@@H](Cc1ccc(O)cc1)C(=O)N[C@@H](CN)C(=O)N[C@@H](CCC(C)C)C(N)=O`, for which the inhibition in assay [1] came to 92%; in assay [2], 73%.

For `CCC[C@H](NC(=O)[C@H](CCCNC(=N)N)NC(=O)[C@@H]1CCCN1C(=O)[C@H](CCCNC(=N)N)NC(=O)[C@@H](N)CCCNC(=N)N)C(=O)N[C@@H](Cc1ccc(O)cc1)C(=O)N[C@@H](CN)C(=O)N[C@@H](CCC(C)C)C(N)=O`, the inhibition in assay [1] turned out to be 96%; in assay [2], 88%.

One may read the inhibition as the relative decrease from the control value, in per cent. As a reminder, the pIC50 is −log10 of the IC50, conventionally taken in molar units.
